Results on 9 molecules are retold here after ChEMBL document CHEMBL3272182 (J Med Chem, 1976).

The species entered for data set [1] is Rattus norvegicus. The data set can be described thus: Antidiuretic activity in rat. The class given is functional, Urine.
The species named for data set [2] is Rattus norvegicus. The data set can be described thus: Vasopressor activity in rat. The following applies: in vivo. The class given is organism-based.
The nature of data set [3]: Retardation factor of the compound by silica gel thin-layer chromatography.
The species named for data set [4] is Rattus norvegicus. The data set can be described thus: Ratio of antidiuretic activity in rat to vasopressor activity in rat. Also noted: species or system Urine. The method in brief: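 Antidiuretic and vasopressor potencies were each expressed in units/mg from rat assays. The A/P value is the antidiuretic potency divided by the vasopressor potency.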
The target of data set [5] is T1, Oxytocin receptor (Rattus norvegicus) (UniProt P70536).
T1 sequence (whole entry): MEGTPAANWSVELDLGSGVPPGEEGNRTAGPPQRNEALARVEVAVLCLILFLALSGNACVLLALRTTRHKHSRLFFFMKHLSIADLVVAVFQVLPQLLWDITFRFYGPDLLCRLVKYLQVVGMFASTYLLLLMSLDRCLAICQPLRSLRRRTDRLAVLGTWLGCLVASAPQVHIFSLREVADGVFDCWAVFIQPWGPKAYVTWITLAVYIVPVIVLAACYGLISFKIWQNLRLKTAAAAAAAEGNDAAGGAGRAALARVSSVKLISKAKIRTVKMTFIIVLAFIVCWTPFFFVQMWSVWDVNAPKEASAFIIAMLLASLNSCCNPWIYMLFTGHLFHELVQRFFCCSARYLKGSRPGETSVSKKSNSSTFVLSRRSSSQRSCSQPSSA
Description: Activity at oxytocin receptor in rat uterus in presence of Mg2+. Format: tissue-based.

Data set [6] addresses T1, Oxytocin receptor (Rattus norvegicus). Description: Activity at oxytocin receptor in rat uterus. The class given is tissue-based.

Positions of bridges follow the written chain, without caps; N, C: chain ends. Non-standard residues stand in square brackets, D forms with d. Residues, ends and D or L forms follow the SMILES beside them. Mpa = O=C(O)CCS

For `C[C@@H](O)[C@@H]1NC(=O)[C@H](Cc2ccccc2)NC(=O)[C@H](Cc2ccc(O)cc2)NC(=O)CCSSC[C@@H](C(=O)N2CCC[C@H]2C(=O)N[C@H](CCCNC(=N)N)C(=O)NCC(N)=O)NC(=O)[C@H](CC(N)=O)NC1=O`, the Activity in data set [1] is 793 U/mg; in data set [2], below 0.02 U/mg. In data set [3], this molecule came in with a Rf of 0.24.
Turning to `NC(=O)CC[C@@H]1NC(=O)[C@H](Cc2ccccc2)NC(=O)[C@H](Cc2ccc(O)cc2)NC(=O)CCSSC[C@@H](C(=O)N2CCC[C@H]2C(=O)N[C@H](CCCN=C(N)N)C(=O)NCC(N)=O)NC(=O)[C@H](CC(N)=O)NC1=O` (stereo in doubt; 4) [DESMOPRESSIN], the Ratio in data set [4] turned out to be 4. Further, the values for the Activity in data set [1] and in data set [2] were 1390 U/mg and 346 U/mg, respectively. In addition, the Rf in data set [3] is given as 0.18.
Consider `CC(C)[C@@H]1NC(=O)[C@H](Cc2ccccc2)NC(=O)[C@H](Cc2ccc(O)cc2)NC(=O)CCSSC[C@@H](C(=O)N2CCC[C@H]2C(=O)N[C@H](CCCNC(=N)N)C(=O)NCC(N)=O)NC(=O)[C@H](CC(N)=O)NC1=O` ([Mpa]YFVNCP[dR]G-NH2; disulfide 1-6), for which the results for the Activity in data set [1] and in data set [2] were 1230 U/mg and below 0.01 U/mg, respectively.
As for `NC(=O)CC[C@@H]1NC(=O)[C@H](Cc2ccccc2)NC(=O)[C@H](Cc2ccc(O)cc2)NC(=O)CCSSC[C@@H](C(=O)N2CCC[C@H]2C(=O)N[C@H](CCCN=C(N)N)C(=O)NCC(N)=O)NC(=O)[C@H](CC(N)=O)NC1=O` (stereo in doubt; 6) [DESMOPRESSIN], the Ratio in data set [4] amounted to 80. Moreover, the Activity was 870 U/mg in data set [1] and 0.39 U/mg in data set [2]. Further, the Rf in data set [3] is reported as 0.21.
`C[C@@H](O)[C@@H]1NC(=O)[C@H](Cc2ccccc2)NC(=O)[C@H](Cc2ccc(O)cc2)NC(=O)CCSSC[C@@H](C(=O)N2CCC[C@H]2C(=O)N[C@@H](CCCN=C(N)N)C(=O)NCC(N)=O)NC(=O)[C@H](CC(N)=O)NC1=O`: the Activity in data set [1] turned out to be 758 U/mg; in data set [2], 30 U/mg.
On to `NC(=O)CC[C@@H]1NC(=O)[C@H](Cc2ccccc2)NC(=O)[C@H](Cc2ccc(O)cc2)NC(=O)[C@@H](N)CSSC[C@@H](C(=O)N2CCC[C@H]2C(=O)N[C@H](CCCN=C(N)N)C(=O)NCC(N)=O)NC(=O)[C@H](CC(N)=O)NC1=O`, for which the Activity in data set [5] worked out at 1.02 U/mg; in data set [6], 0.4 U/mg; in data set [1], 114 U/mg; in data set [2], 1.1 U/mg. For the same molecule, the Ratio in data set [4] is recorded as 30. In addition, in data set [3], the Rf was found to be 0.1.
As for `N=C(N)NCCC[C@@H](NC(=O)[C@@H]1CCCN1C(=O)[C@@H]1CSSCCC(=O)N[C@@H](Cc2ccc(O)cc2)C(=O)N[C@@H](Cc2ccccc2)C(=O)N[C@@H](CCC(N)=O)C(=O)N[C@@H](CC(N)=O)C(=O)N1)C(=O)NCC(N)=O` (stereo in doubt; 4), the Activity is 66 U/mg in data set [5] and 47 U/mg in data set [6].
With `N=C(N)NCCC[C@@H](NC(=O)[C@@H]1CCCN1C(=O)[C@@H]1CSSCCC(=O)N[C@@H](Cc2ccc(O)cc2)C(=O)N[C@@H](Cc2ccccc2)C(=O)N[C@@H](CCC(N)=O)C(=O)N[C@@H](CC(N)=O)C(=O)N1)C(=O)NCC(N)=O` (stereo in doubt; 6), the Activity in data set [5] came out at 2.9 U/mg.
With `N=C(N)NCCC[C@H](NC(=O)[C@@H]1CCCN1C(=O)[C@@H]1CSSC[C@H](N)C(=O)N[C@@H](Cc2ccc(O)cc2)C(=O)N[C@@H](Cc2ccccc2)C(=O)N[C@@H](CCC(N)=O)C(=O)N[C@@H](CC(N)=O)C(=O)N1)C(=O)NCC(N)=O` [VASOPRESSIN], the Activity in data set [5] stood at 25.5 U/mg; in data set [1], 323 U/mg. Further, the Ratio in data set [4] was 1.
